The structures appear in SMILES notation.

The subject of one assay is Rattus norvegicus. The assay can be described thus: Potency to inhibit bradycardiac effect measured by Von Bezold-Jarisch assay in 5 anesthetized rats. Conditions: read-out: ID50 (the source's name). Format: functional. The gist of the method:
(§1)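 Male Sprague-Dawley rats, 250–380 g, under urethane (1.5 g/kg ip), with cannulated trachea and femoral veins; heart rate recorded by ECG. Lowest consistent bradycardic dose of 2-methyl-5-HT titrated iv, then given every 12 min. Increasing iv doses given 5 min before each challenge, with saline vehicle group.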
With `O=c1c2c3ccccc3n3c2c(cn1[C@H]1CN2CCC1CC2)CCC3`, the ED50 is over 2.41 µg/kg.

A further assay relates to Canis familiaris. Nature of the assay: Inhibition of emesis induced by peroral administration of cisplatin in 6 dogs at 1.0 mg/kg (p<0.01). Format: functional, Canis lupus familiaris. The following applies: route oral. The gist of the method:
(§2)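 Single oral pretreatment in dogs (n = 6) by liquid gelatin capsule, 30 min before iv cisplatin at 3 mg/kg. Number of emetic episodes monitored continuously for 5 h after cisplatin. Significance versus control by Dunnett's t test.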
Regarding `Cc1nccn1CC1CCc2c(c3ccccc3n2C)C1=O` (stereo not given) [ONDANSETRON], the “No. of emetic episodes” value was 2.

A further assay deals with Rattus norvegicus. The assay can be described thus: Potency to inhibit bradycardiac effect measured by Von Bezold-Jarisch assay in 8 anesthetized rats. The class given is functional. The following applies: read-out: ID50 (the source's name). The gist of the method: as §1
Regarding `Cn1c2ccccc2c2c(=O)n([C@@H]3CN4CCC3CC4)ccc21`, the ED50 is 0.13 µg/kg.
On to `Cc1cccc2c(=O)n(C3CN4CCC3CC4)cc(C)c12.Cl` (stereo not given), for which the ED50 came to 0.25 µg/kg.
Consider `COc1cccc2c(=O)n([C@@H]3CN4CCC3CC4)ccc12.Cl`, for which the ED50 was 0.03 µg/kg.
On the same count and under the same terms, to `CCc1cccc2c(=O)n([C@@H]3CN4CCC3CC4)ccc12.Cl` belongs 0.13 µg/kg; to `Cl.O=c1c2cccc3c2c(cn1[C@@H]1CN2CCC1CC2)CCCC3`, 0.09 µg/kg; to `CCc1cccc2c1CCN(C1CN3CCC1CC3)C2=O.Cl` (stereo not given), 0.18 µg/kg.
On the same count and under the same terms, as for `Cc1cccc2c(=O)n(C3CN4CCC3CC4)ccc12.Cl` (stereo not given), the figure is 0.1 µg/kg.
In the case of `Cc1cccc2c1CCN([C@@H]1CN3CCC1CC3)C2=O.Cl`, the ED50 turned out to be 0.13 µg/kg.
The same measure, in the same setting: as for `CN1C2CCC1CC(n1cc3c4c(cccc4c1=O)CCC3)C2` (stereo not given), the figure is 0.65 µg/kg.
Still for that read-out and setting: as for `CN1[C@@H]2CC[C@H]1C[C@@H](OC(=O)c1c[nH]c3ccccc13)C2` [TROPISETRON], the figure is 0.4 µg/kg.

For a further assay, the target named is T1, Serotonin 3 (5-HT3) receptor (Rattus norvegicus, UniProt P35563+Q9JJ16).
T1 sequence (P35563 whole entry): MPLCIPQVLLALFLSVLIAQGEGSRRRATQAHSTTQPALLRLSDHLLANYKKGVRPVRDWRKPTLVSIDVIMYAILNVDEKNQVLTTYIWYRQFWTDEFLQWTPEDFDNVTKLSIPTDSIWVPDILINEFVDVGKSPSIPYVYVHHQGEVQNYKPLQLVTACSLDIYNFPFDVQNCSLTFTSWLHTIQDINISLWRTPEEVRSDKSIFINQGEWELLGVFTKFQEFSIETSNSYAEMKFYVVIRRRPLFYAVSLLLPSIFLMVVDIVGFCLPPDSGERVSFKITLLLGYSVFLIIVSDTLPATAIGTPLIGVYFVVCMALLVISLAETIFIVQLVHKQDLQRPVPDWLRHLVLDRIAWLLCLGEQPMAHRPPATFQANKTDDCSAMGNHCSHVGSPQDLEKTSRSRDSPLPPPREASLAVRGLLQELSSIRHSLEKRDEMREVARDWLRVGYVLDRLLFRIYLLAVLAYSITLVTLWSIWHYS
T1 sequence (Q9JJ16 whole entry): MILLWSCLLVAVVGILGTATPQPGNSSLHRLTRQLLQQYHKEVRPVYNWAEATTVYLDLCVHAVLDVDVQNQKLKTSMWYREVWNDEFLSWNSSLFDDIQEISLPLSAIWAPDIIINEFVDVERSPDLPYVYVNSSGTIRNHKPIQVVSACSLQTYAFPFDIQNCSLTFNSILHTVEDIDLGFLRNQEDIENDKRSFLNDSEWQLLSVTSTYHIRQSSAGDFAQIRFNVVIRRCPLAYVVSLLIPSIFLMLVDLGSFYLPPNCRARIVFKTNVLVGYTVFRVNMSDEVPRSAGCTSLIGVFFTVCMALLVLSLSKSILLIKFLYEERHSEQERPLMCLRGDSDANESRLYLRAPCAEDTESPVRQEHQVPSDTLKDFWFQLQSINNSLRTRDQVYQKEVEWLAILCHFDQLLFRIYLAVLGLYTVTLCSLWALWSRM
Nature of the assay: Binding affinity against 5-hydroxytryptamine 3 (5-HT3) receptor in rat brain cortical membranes using radioligand [3H]quipazine. Format: cell membranes.
Conditions: not given
In outline: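 Rat cerebral cortex membranes, washed in 50 mM Tris pH 7.4, incubated 45 min at 25 °C in Tris-Krebs buffer pH 7.4 with 0.3–0.7 nM [3H]quipazine plus 0.1 μM paroxetine. Ten test concentrations from 1e-12 to 1e-4 M. Nonspecific binding defined with 1.0 μM racemic zacopride. Filtration, scintillation counting, IC50 by iterative fit, Ki by Cheng-Prusoff. Means of ≥3 determinations, or of two.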
The Ki is the equilibrium dissociation constant of an inhibitor or competing ligand from its target. The compound `Cn1cc(C(=O)N[C@@H]2CN3CCC2CC3)c2ccccc21` had a Ki of 0.398 nM.
On the same count and under the same terms, to `COc1cc(N)c(Cl)cc1C(=O)N[C@@H]1CN2CCC1CC2` belongs 0.251 nM; to `O=C(N[C@@H]1CN2CCC1CC2)c1c2n(c3ccccc13)CCCCC2`, 5.01 nM.
Same read-out and setting: to `Cc1c(C(=O)NC2CN3CCC2CC3)c2ccccc2n1C` (stereo not given) belongs 39.8 nM; to `CCc1cccc(C(=O)N[C@@H]2CN3CCC2CC3)c1C`, 501 nM.
On to `Cc1cccc2c(=O)n(C3CN4CCC3CC4)cc(C)c12.Cl` (stereo not given), for which the Ki was 1 nM.
On the same count and under the same terms, to `COc1cccc2c1CCN(C1CC3CCC(C1)N3C)C2=O` (stereo not given) belongs 10 nM; to `O=C1c2ccccc2CCN1C1CN2CCC1CC2` (stereo not given), 10 nM; to `O=c1c2ccccc2c(-c2ccccc2)cn1[C@@H]1CN2CCC1CC2`, 2.51 nM.
On the same count and under the same terms, as for `COc1cccc2c(=O)n([C@@H]3CN4CCC3CC4)ccc12.Cl`, the figure is 0.158 nM.
Take `Cl.O=c1c2cccc3c2c(cn1[C@H]1CN2CCC1CC2)CCC3`: the Ki was 7.94 nM.
`COc1cccc2c(=O)n(C3CC4CCC(C3)N4C)ccc12` (stereo not given): the Ki is 2.51 nM.
Still for that read-out and setting: as for `CCc1cccc2c(=O)n([C@@H]3CN4CCC3CC4)ccc12.Cl`, the figure is 0.2 nM.
`Cl.O=c1c2cccc3c2c(cn1[C@@H]1CN2CCC1CC2)CCCC3` had a Ki of 0.398 nM.
Take `CCc1cccc2c1CCN(C1CN3CCC1CC3)C2=O.Cl` (stereo not given): affinity was put at a Ki of 0.2 nM.
The compound `Cc1cccc2c(=O)n(C3CN4CCC3CC4)ccc12.Cl` (stereo not given) showed a Ki of 0.631 nM.
Same read-out and setting: to `Cc1cccc2c1CCN([C@@H]1CN3CCC1CC3)C2=O.Cl` belongs 0.316 nM; to `CN1C2CCC1CC(n1cc3c4c(cccc4c1=O)CCC3)C2` (stereo not given), 0.794 nM.
Consider `CN1[C@@H]2CC[C@H]1C[C@@H](OC(=O)c1c[nH]c3ccccc13)C2` [TROPISETRON], for which the Ki was 2 nM.

Another assay has as its system Canis familiaris. Nature of the assay: Inhibition of emesis induced by intravenous administration of cisplatin in 6 dogs at 1 mg/kg (p<0.01). Format: functional, Canis lupus familiaris.
Conditions: not given
The gist of the method: (§3)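 Dogs, n = 6 per group, given one iv dose of test compound as an aqueous solution through a jugular vein cannula 30 min before iv cisplatin (3 mg/kg). Emetic episodes counted by continuous observation for 5 h after cisplatin. Results given as mean ± value versus control, with significance by Dunnett's t test.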
With `Cc1nccn1CC1CCc2c(c3ccccc3n2C)C1=O` (stereo not given) [ONDANSETRON], the “No. of emetic episodes” value is given as 1.17.

Another assay deals with Canis familiaris. The assay can be described thus: Inhibition of emesis induced by peroral administration of cisplatin in 6 dogs at 0.3 mg/kg (p<0.01). Format: functional, Canis lupus familiaris. The following applies: route oral. The gist of the method: as §2
On to `Cc1nccn1CC1CCc2c(c3ccccc3n2C)C1=O` (stereo not given) [ONDANSETRON], for which the “No. of emetic episodes” value worked out at 3.17.

The next assay has as its system Canis familiaris. The assay can be described thus: Inhibition of emesis induced by intravenous administration of cisplatin in 6 dogs at 0.03 mg/kg. The class given is functional, Canis lupus familiaris.
Conditions: not given
The gist of the method: as §3
On to `Cc1nccn1CC1CCc2c(c3ccccc3n2C)C1=O` (stereo not given) [ONDANSETRON], for which the “No. of emetic episodes” value is reported as 8.33.

A further assay has as its system Canis familiaris. Nature of the assay: Inhibition of emesis induced by peroral administration of cisplatin in 6 dogs at 0.1 mg/kg. The class given is functional, Canis lupus familiaris. The following applies: route oral. The gist of the method:
as §2
Consider `Cc1nccn1CC1CCc2c(c3ccccc3n2C)C1=O` (stereo not given) [ONDANSETRON], for which the “No. of emetic episodes” value is listed as 10.5.

For the next assay, the system named is Rattus norvegicus. Nature of the assay: Potency to inhibit bradycardiac effect measured by Von Bezold-Jarisch assay in 9 anesthetized rats. The class given is functional. The following applies: Rattus norvegicus; read-out: ID50 (the source's name). The gist of the method: as §1
For `Cc1nccn1CC1CCc2c(c3ccccc3n2C)C1=O` (stereo not given) [ONDANSETRON], the ED50 came to 2.6 µg/kg.

Another assay deals with Rattus norvegicus. The assay can be described thus: Potency to inhibit bradycardiac effect measured by Von Bezold-Jarisch assay in 4 anesthetized rats. The class given is functional.
Conditions: not given
The gist of the method:
as §1
In turn, `Cl.O=c1c2cccc3c2c(cn1[C@H]1CN2CCC1CC2)CCC3` showed an ID50 of 2 pKi.

Another assay has as its system Mustela putorius furo. The assay can be described thus: Inhibition of emesis induced by peroral administration of cisplatin in 5 ferrets at 0.3 mg/kg (p<0.01). Format: functional. Conditions: route oral.
In the case of `Cc1nccn1CC1CCc2c(c3ccccc3n2C)C1=O` (stereo not given) [ONDANSETRON], the “No. of emetic episodes” value is listed as 4.2.

The subject of a further assay is Canis familiaris. The assay can be described thus: Inhibition of emesis induced by intravenous administration of cisplatin in 6 dogs at 0.1 mg/kg (p<0.01). Format: functional, Canis lupus familiaris.
Conditions: not given
The gist of the method:
as §3
For `Cc1nccn1CC1CCc2c(c3ccccc3n2C)C1=O` (stereo not given) [ONDANSETRON], the “No. of emetic episodes” value came out at 4.83.

Another assay has as its system Canis familiaris. Nature of the assay: Inhibition of emesis induced by peroral administration of cisplatin in 6 dogs at 0.01 mg/kg. The class given is functional, Canis lupus familiaris. Conditions: route oral. In outline: as §2
With `Cc1nccn1CC1CCc2c(c3ccccc3n2C)C1=O` (stereo not given) [ONDANSETRON], the “No. of emetic episodes” value came to 12.67.

For the next assay, the system named is Canis familiaris. Nature of the assay: Inhibition of emesis induced by intravenous administration of cisplatin in 6 dogs at 0.01 mg/kg. Format: functional, Canis lupus familiaris.
Conditions: not given
The gist of the method:
as §3
For `Cc1nccn1CC1CCc2c(c3ccccc3n2C)C1=O` (stereo not given) [ONDANSETRON], the “No. of emetic episodes” value turned out to be 13.33.

The next assay relates to Canis familiaris. Nature of the assay: Inhibition of emesis induced by peroral administration of cisplatin in 6 dogs at 0.03 mg/kg. Format: functional, Canis lupus familiaris. The following applies: route oral. The gist of the method:
as §2
In the case of `Cc1nccn1CC1CCc2c(c3ccccc3n2C)C1=O` (stereo not given) [ONDANSETRON], the “No. of emetic episodes” value is listed as 18.33.

In a further assay the test system is Mustela putorius furo. The assay can be described thus: Inhibition of emesis induced by peroral administration of cisplatin in 5 ferrets at 0.03 mg/kg. The following applies: route oral. Format: functional.
Turning to `Cc1nccn1CC1CCc2c(c3ccccc3n2C)C1=O` (stereo not given) [ONDANSETRON], the “No. of emetic episodes” value amounted to 11.2.

The subject of another assay is Canis familiaris. The assay can be described thus: Inhibition of emesis induced by intravenous administration of cisplatin in 6 dogs at 0.3 mg/kg (p<0.01). The class given is functional, Canis lupus familiaris.
Conditions: not given
In outline:
as §3
On to `Cc1nccn1CC1CCc2c(c3ccccc3n2C)C1=O` (stereo not given) [ONDANSETRON], for which the “No. of emetic episodes” value is 1.

The next assay has as its system Mustela putorius furo. The assay can be described thus: Inhibition of emesis induced by peroral administration of cisplatin in 5 ferrets at 0.1 mg/kg (p<0.01). The following applies: route oral. Format: functional.
For `Cc1nccn1CC1CCc2c(c3ccccc3n2C)C1=O` (stereo not given) [ONDANSETRON], the “No. of emetic episodes” value is on record as 2.2.

The record behind these values is ChEMBL document CHEMBL1126794, “2-(Quinuclidin-3-yl)pyrido[4,3-b]indol-1-ones and isoquinolin-1-ones. Potent conformationally restricted 5-HT3 receptor antagonists” (J Med Chem, 1993).
